Shown are actives, neighbours in structure and some others; about 2.3% of the full set was active somewhere.
TRPC4 block – inhibitors of mouse TRPC4 channel; Q9QUQ5; HEK293 TRPC4beta/mu-opioid, DAMGO-evoked Fluo4 calcium flux; hits give low values; B-score at 10 µM; actives 0.39% (n = 300,000);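 active = B-score over 3 SD under the library average, no early fluorescence shift, positive overall ratio signal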
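Test system – stable TRPC4beta/mu-opioid receptor HEK293 cells · Probe or stimulus – DAMGO, a submaximal dose followed by a maximal one · Dosing – one concentration per compound · Signal – Fluo4 calcium fluorescence by kinetic imaging, 5 s 1 Hz baseline · Evaluation – per-well B score of integrated baseline-normalized Fluo4 ratio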
TRPC6 inh – mouse TRPC6 channel inhibition | actives 1.1% (n = 310,000) | HEK293-TRPC6, membrane potential dye, ACh-evoked depolarization; hits give low values | B-score at 10 µM | AID 2553;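 active = B-score under library mean minus 3 SD, initial fluorescence not abnormally high, positive integrated signal ratio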;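 also: B-score derived from integrated fluorescence ratio over the kinetic read; more negative B-score means stronger inhibition of depolarization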
Target sequence (Q61143 whole entry, looked up): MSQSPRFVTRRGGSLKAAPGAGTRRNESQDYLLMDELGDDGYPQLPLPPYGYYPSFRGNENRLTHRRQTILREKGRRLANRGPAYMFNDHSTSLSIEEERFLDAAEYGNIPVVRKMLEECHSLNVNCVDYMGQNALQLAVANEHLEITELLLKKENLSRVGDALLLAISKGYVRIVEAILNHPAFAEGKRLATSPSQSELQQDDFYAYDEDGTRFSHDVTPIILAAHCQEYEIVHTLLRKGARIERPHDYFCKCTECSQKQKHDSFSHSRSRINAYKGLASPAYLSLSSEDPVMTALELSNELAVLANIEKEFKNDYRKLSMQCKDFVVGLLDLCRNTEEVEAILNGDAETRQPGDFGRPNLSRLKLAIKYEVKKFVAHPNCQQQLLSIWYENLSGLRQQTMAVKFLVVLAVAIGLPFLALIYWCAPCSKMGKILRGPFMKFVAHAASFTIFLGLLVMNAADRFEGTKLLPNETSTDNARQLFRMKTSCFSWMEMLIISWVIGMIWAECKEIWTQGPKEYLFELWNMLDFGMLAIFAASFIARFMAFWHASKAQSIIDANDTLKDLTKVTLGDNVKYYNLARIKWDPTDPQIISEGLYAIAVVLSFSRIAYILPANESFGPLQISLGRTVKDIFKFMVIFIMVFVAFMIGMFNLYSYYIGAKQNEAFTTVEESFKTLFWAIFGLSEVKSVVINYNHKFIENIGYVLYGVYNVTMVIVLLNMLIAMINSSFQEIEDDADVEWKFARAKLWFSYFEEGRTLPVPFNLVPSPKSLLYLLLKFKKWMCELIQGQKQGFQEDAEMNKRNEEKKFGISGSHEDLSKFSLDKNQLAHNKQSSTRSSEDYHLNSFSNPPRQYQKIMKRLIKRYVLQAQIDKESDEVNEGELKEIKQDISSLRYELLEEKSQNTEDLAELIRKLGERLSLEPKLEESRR
TRPC4 potent – allosterically enhances the mouse TRPC4 cation channel; B-score at 10 µM; Q9QUQ5; actives 0.42% (n = 310,000); HEK293 TRPC4beta/mu-opioid, DAMGO EC20, Fluo-4 Ca2+ flux; hits give high values;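 active = B-score of calcium response area above 5 SD of library B-scores, with initial fluorescence ratio within 5 SD of library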
TRPC6 activator – mouse TRPC6 channel activation | Q61143 | B-score at 10 µM | actives 0.13% (n = 310,000) | HEK293-TRPC6 membrane potential dye fluorescence; hits give high values;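 active = B-score of the integrated fluorescence ratio above library mean plus 3 SD, and starting fluorescence ratio within library mean plus 5 SD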;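 also: higher score means more depolarization so channel activation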
TRPC4 agonist – TRPC4 (mouse) channel activation. B-score at 10 µM. HEK293 TRPC4beta/mu-opioid, Fluo4 calcium fluorescence; hits give high values. actives 0.49% (n = 310,000). Q9QUQ5;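 active = B-score above 5 SD of library B-scores, and initial fluorescence ratio not above library mean plus 5 SD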;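 also: positive B-score marks a calcium rise read as TRPC4 activation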
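Material: HEK293 stable line with TRPC4beta plus mu-opioid receptor; technique: Fluo4 calcium-sensitive dye fluorescence, kinetic, 1 Hz baseline; timing: Fluo4 dye loading 45 min at room temperature, 110 s recording; controls: assay buffer as low control, maximal DAMGO as high control; read-out: integrated baseline-normalised fluorescence ratio, converted to per-well B score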
TRPC4 spec 2 – second check of whether TRPC6 inhibitors also affect mouse TRPC4. AID 2776. HEK293 TRPC4/MOR, membrane potential dye fluorescence; channel activated by saturating DAMGO dose. inhibition, % at 10 µM. actives 42% (n = 920). shares compounds with TRPC6 inh;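 active = compounds whose fluorescence signal differed from control wells by over 3 SD, either direction, in both duplicate plates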
TRPC4 spec – tests whether TRPC6 inhibitors also affect mouse TRPC4; HEK293 TRPC4/mu-opioid, membrane potential fluorescence; AID 2777; shares compounds with TRPC6 inh; actives 61% (n = 920); activity change, negative = inhibition, % at 10 µM;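 active = rise or fall in signal beyond 3 SD of buffer-only wells in both replicate plates, either sign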;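 also: integrated kinetic ratio of fluorescence range over baseline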
HEK293 MPD ctr 2-1 – parental HEK293 nonspecific activity of TRPC6 inhibitors, second screen | shares compounds with TRPC6 inh | parental HEK293 membrane potential dye fluorescence; maximal acetylcholine challenge after compound addition | signal change vs control, % at 10 µM | actives 31% (n = 920) | AID 2779;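 active = membrane potential signal moving either way by over 3 SD of the maximum-effect control, in both duplicate plates, meaning non-specific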
HEK293 MPD ctr-1 – checks TRPC6 inhibitor effects in parental HEK293 cells. shares compounds with TRPC6 inh. parental HEK293 membrane potential dye fluorescence. membrane potential signal change, % at 10 µM. actives 60% (n = 920). AID 2780;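 active = membrane potential signal shifting up or down by more than 3 SD of buffer-only wells, on both duplicate plates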
HEK293 MPD ctr-2 – counter-screen for TRPC6 modulators: effect in parental HEK293 cells; shares compounds with TRPC6 inh; membrane potential dye fluorescence; membrane potential signal change, % at 10 µM; actives 51% (n = 2,400);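 active = membrane potential signal moves up or down beyond 5 SD from buffer-only wells, on both duplicate plates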
HEK293 MPD ctr 2-2 – parental HEK293 nonspecific activity of TRPC6 modulators, second screen | shares compounds with TRPC6 inh | actives 14% (n = 2,400) | membrane potential dye fluorescence; after compound, maximal acetylcholine stimulation | inhibition, % at 10 µM;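 active = membrane potential signal drops by more than 5 SD from the mean control signal, in both duplicate plates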
TRPC4 ctr mod – mouse TRPC4 off-target activity of TRPC6 modulators; AID 488927; shares compounds with TRPC6 inh; HEK293 TRPC4/mu-opioid, membrane potential fluorescence; actives 69% (n = 2,400); percent change from control (negative = decrease, positive = increase), % at 10 µM;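 active = membrane potential signal moved up or down beyond 5 SD of buffer control wells, in both duplicate plates, actives on both sides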
TRPC4/MOR inh 2 – second check of whether TRPC6 modulators also affect mouse TRPC4; HEK293 TRPC4/mu-opioid, membrane potential dye fluorescence; stimulated with maximal-effect DAMGO; AID 488928; inhibition, % at 10 µM; shares compounds with TRPC6 inh; actives 55% (n = 2,400);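 active = drop in membrane potential signal beyond 5 SD of the control wells in both duplicate plates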;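 also: TRPC4 counter screen for TRPC6 hits run under conditions tuned for TRPC6 not TRPC4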
TRPC6 inh conf – mouse TRPC6 inhibitor confirmation. shares compounds with TRPC6 inh. actives 43% (n = 3,300). HEK293-TRPC6, membrane potential dye, ACh-evoked depolarization. inhibition, % at 10 µM;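 active = fluorescence ratio falls more than 5 SD below the full-stimulation control mean, in both duplicate runs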;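 also: integrated fluorescence ratio of peak minus minimum over baseline after agonist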
TRPC6 act confirm – mouse TRPC6 activator confirmation | shares compounds with TRPC6 inh | HEK293-TRPC6 membrane potential dye fluorescence, FDSS | activation, % at 10 µM | actives 11% (n = 2,800);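 active = ratio signal rise beyond 5 SD above unstimulated control wells' mean, seen in both duplicate runs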
A number is an active result; 0 = inactive; - = not tested or not shown; + = active, no number.

SMILES	TRPC4 block	TRPC6 inh	TRPC4 potent	TRPC6 activator	TRPC4 agonist	HEK293 MPD ctr-2	HEK293 MPD ctr 2-2	TRPC4 ctr mod	TRPC4/MOR inh 2	TRPC6 inh conf	TRPC6 act confirm	others
Clc1ccccc1N1CCN(Cc2c[nH]c3ccccc23)CC1	0	0	0	0	0	-	-	-	-	-	-
OC(C#CCN1CCCC1)(c1ccccc1)c1ccccc1	0	-8.7	0	0	0	-	-	-	-	66%	-	TRPC4 spec 2=0;TRPC4 spec=2.5%;HEK293 MPD ctr 2-1=-14%;HEK293 MPD ctr-1=5.6%
O=C(COc1ccc([N+](=O)[O-])cc1)Nc1ccncc1	0	-5.2	0	0	0	-134%	0	-28%	32%	37%	0
CCN1CCN(c2ccc(S(=O)(=O)N3CCCCC3)cc2NC(=O)COc2cc(C)ccc2Cl)CC1	0	-5.7	25	0	0	0	0	0	54%	0	0
CC(NC(=O)Cn1nnc(-c2ccncc2)n1)c1ccccc1 (stereo not given)	0	0	0	0	0	-	-	-	-	-	-
CN1CCN(c2ccccc2NC(=O)c2ccc(N3CCCC3)c([N+](=O)[O-])c2)CC1	0	-11	0	0	0	-108%	0	-30%	82%	58%	0
CC(C)(C)c1ccc(-c2nc(NCc3cccnc3)c3ccccc3n2)cc1	0	-6.8	0	0	0	0	0	0	0	0	0
CN(C)c1cc[n+](CC(=O)Nc2ccc(Oc3ccccc3)cc2)cc1	0	-6.27	0	0	0	0	0	-10.5%	0	0	0
Cc1cc(CNC(=O)COc2ccc(F)cc2Cl)cc(C)c1O	0	0	0	0	0	-	-	-	-	-	-
Cc1ccc(NC(=O)CCC(=O)n2nc(C)cc2C)c(C)c1	0	-5.9	0	0	0	0	0	0	0	0	0
Nc1ccc(N(CCO)CCO)cc1	0	0	0	0	0	-	-	-	-	-	-
CCOC(=O)C1CCN(c2cc3c(cc2NC(=O)c2ccccc2Br)n(C)c(=O)n3C)CC1	0	0	0	0	0	-	-	-	-	-	-
Cc1csc(NC(=O)C(NC(=O)c2ccccc2F)C(C)C)n1 (stereo not given)	0	0	0	0	0	-	-	-	-	-	-
CC12CCC(C(=O)Nc3c(Cl)cccc3Cl)(C(Br)C1=O)C2(C)C (stereo not given)	0	-6.2	0	0	0	0	0	0	0	0	0
Cc1[nH]c2ccc(C(=O)OCCN(C)C)cc2c1C	0	0	0	0	0	-	-	-	-	-	-
COCCn1c(SCC(=O)NCCc2ccccc2)nc2c([nH]c3ccccc32)c1=O	0	0	0	0	0	-	-	-	-	-	-
Cc1nnc(SCCn2c(N3CCN(Cc4ccccc4)CC3)nc3c2c(=O)[nH]c(=O)n3C)s1	0	-7.8	0	0	0	-278%	0	-44%	0	0	0
N#C/C(=C\c1ccc(N2CCOCC2)o1)C(=O)NCCc1ccccc1	0	0	0	13.7	0	774.0%	135.0%	129.0%	0	0	95.5%
O=C(CSc1nnc(NC(=O)c2ccc(F)cc2F)s1)NC1CC1	0	0	0	0	0	-	-	-	-	-	-
CC(=O)NS(=O)(=O)c1ccc(NC(=O)c2cc3c(=O)n4ccccc4nc3s2)cc1	0	-7.9	0	0	0	-	-	-	-	0	0	TRPC4 spec 2=74%;TRPC4 spec=-35%;HEK293 MPD ctr 2-1=30%;HEK293 MPD ctr-1=-653%
c1ccc(Nc2nc(N3CCCCC3)nc(N3CCNCC3)n2)cc1	0	-5.6	30	0	0	0	0	14%	58%	55%	-
Cc1ccc2nc(NCc3ccccc3)[nH]c2c1	-5	-6.5	0	0	0	0	0	0	98%	49%	0
CSc1ccccc1NC(=O)c1ccccc1N(Cc1ccccc1)S(C)(=O)=O	0	-5.2	0	0	0	142%	0	30%	0	0	-
COc1cc2c(cc1NC(=O)Nc1ccc(C)cc1)oc1ccccc12	0	0	0	0	0	-	-	-	-	-	-
N#CCCN(C(=O)COC(=O)Cc1ccc(Br)cc1)c1ccccc1	0	0	0	0	0	-	-	-	-	-	-
SMILES	TRPC4 block	TRPC6 inh	TRPC4 potent	TRPC6 activator	TRPC4 agonist	HEK293 MPD ctr-2	HEK293 MPD ctr 2-2	TRPC4 ctr mod	TRPC4/MOR inh 2	TRPC6 inh conf	TRPC6 act confirm	others
Cc1ccc(NC2Sc3ccccc3NC2=O)cc1Cl (stereo not given)	0	0	0	0	0	-	-	-	-	-	-
COc1cc(NC(=O)CCCNC(=O)c2ccc(Cl)cc2)cc(OC)c1OC	0	0	0	0	0	-	-	-	-	-	-
O=C(Nc1ccccc1)Nc1ncc([N+](=O)[O-])s1	0	-7.4	0	0	0	-	-	-	-	96%	-	TRPC4 spec 2=54%;TRPC4 spec=43%;HEK293 MPD ctr 2-1=0;HEK293 MPD ctr-1=21%
CC(C)c1cc(C(C)C)c(S(=O)(=O)N2CCNCC2)c(C(C)C)c1	0	-5.8	0	0	0	0	0	0	64%	42%	0
Cc1ccccc1OCC(O)CN1CCN(CCN2C(=O)c3cccc4cccc(c34)C2=O)CC1 (stereo not given)	0	-5.2	0	0	0	0	0	-18%	82%	59%	0
CCN(CC)CCN1C(=O)C(=O)/C(=C(/O)c2ccc(S(=O)(=O)N3CCOCC3)cc2)C1c1ccc(C(C)C)cc1 (stereo not given)	0	0	0	0	0	-	-	-	-	-	-
CCOC(=O)c1cc(NC(=O)c2ccccc2)c(=O)n2c1oc1ccccc12	0	0	0	0	0	-	-	-	-	-	-

Source: PubChem
